# Test results from ChEMBL document CHEMBL1145462, “In vivo pharmacodynamic activity of the glycopeptide dalbavancin” (Antimicrob Agents Chemother, 2007).
# Columns and labels:
# [1] = system: Streptococcus pneumoniae; assay: AUC/MIC ratio of Streptococcus pneumoniae 1199 infected neutropenic mouse thigh infection model at 0.40 mg/kg, ip administered every 24 hrs by static effect experiment; format: functional; conditions: dose 0.4 mg/kg; route intraperitoneal
# [2] = system: Streptococcus pneumoniae; assay: AUC/MIC ratio of Streptococcus pneumoniae 1325 infected neutropenic mouse thigh infection model at 1.46 mg/kg, ip administered every 24 hrs by static effect experiment; format: functional; conditions: route intraperitoneal
# [3] = system: Streptococcus pneumoniae; assay: AUC/MIC ratio of Streptococcus pneumoniae 1329 infected neutropenic mouse thigh infection model at 0.90 mg/kg, ip administered every 24 hrs by static effect experiment; format: functional; conditions: dose 0.9 mg/kg; route intraperitoneal
# [4] = system: Streptococcus pneumoniae; assay: AUC/MIC ratio of Streptococcus pneumoniae ATCC 10813 infected neutropenic mouse thigh infection model at 1.34 mg/kg, ip administered every 24 hrs by static effect experiment; format: functional; conditions: route intraperitoneal
# [5] = system: Staphylococcus aureus; assay: AUC/MIC ratio of Staphylococcus aureus ATCC 25923 infected neutropenic mouse thigh infection model at 42.7 mg/kg, ip administered every 24 hrs by static effect experiment; format: functional; conditions: route intraperitoneal
# [6] = system: Staphylococcus aureus; assay: AUC/MBC ratio of Staphylococcus aureus 31005 infected neutropenic mouse thigh infection model at 49.3 mg/kg, ip administered every 24 hrs by static effect experiment; format: functional; conditions: route intraperitoneal
# [7] = system: Streptococcus pneumoniae; assay: AUC/MIC ratio of Streptococcus pneumoniae 1325 infected neutropenic mouse thigh infection model at 0.83 mg/kg, ip administered every 72 hrs by static effect experiment; format: functional; conditions: route intraperitoneal
# [8] = system: Staphylococcus aureus; assay: AUC/MBC ratio of Staphylococcus aureus 33591 infected neutropenic mouse thigh infection model at 74 mg/kg, ip administered every 72 hrs by static effect experiment; format: functional; conditions: route intraperitoneal
# [9] = system: Staphylococcus aureus; assay: AUC/MBC ratio of Staphylococcus aureus ATCC 25923 infected neutropenic mouse thigh infection model at 51.2 mg/kg, ip administered every 24 hrs by 1-log killing experiment; format: functional; conditions: route intraperitoneal
# [10] = system: Streptococcus pneumoniae; assay: AUC/MIC ratio of Streptococcus pneumoniae 1199 infected neutropenic mouse thigh infection model at 0.85 mg/kg, ip administered every 72 hrs by 1-log killing experiment; format: functional; conditions: route intraperitoneal
# [11] = system: Staphylococcus aureus; assay: AUC/MIC ratio of Staphylococcus aureus 31005 infected neutropenic mouse thigh infection model at 94.6 mg/kg, ip administered every 72 hrs by 1-log killing experiment; format: functional; conditions: route intraperitoneal
# [12] = system: Staphylococcus aureus; assay: AUC/MBC ratio of Staphylococcus aureus 33591 infected neutropenic mouse thigh infection model at 93 mg/kg, ip administered every 72 hrs by 1-log killing experiment; format: functional; conditions: route intraperitoneal
# [13] = system: Staphylococcus aureus; assay: AUC/MIC ratio of methicillin-resistant Staphylococcus aureus infected neutropenic mouse thigh infection model at 53.5 mg/kg, ip administered every 24 hrs by 2-log killing experiment; format: functional; conditions: route intraperitoneal
# [14] = system: Staphylococcus aureus; assay: AUC/MIC ratio of Staphylococcus aureus Smith infected neutropenic mouse thigh infection model at 73.5 mg/kg, ip administered every 24 hrs by 2-log killing experiment; format: functional; conditions: route intraperitoneal
# [15] = system: Staphylococcus aureus; assay: AUC/MBC ratio of methicillin-resistant Staphylococcus aureus infected neutropenic mouse thigh infection model at 53.5 mg/kg, ip administered every 24 hrs by 2-log killing experiment; format: functional; conditions: route intraperitoneal
# [16] = system: Staphylococcus aureus; assay: AUC/MBC ratio of Staphylococcus aureus Smith infected neutropenic mouse thigh infection model at 73.5 mg/kg, ip administered every 24 hrs by 2-log killing experiment; format: functional; conditions: route intraperitoneal
# [17] = system: Staphylococcus aureus; assay: AUC/MIC ratio of Staphylococcus aureus Smith infected neutropenic mouse thigh infection model at 148 mg/kg, ip administered every 72 hrs by 2-log killing experiment; format: functional; conditions: route intraperitoneal
# [18] = system: Staphylococcus aureus; assay: AUC/MBC ratio of Staphylococcus aureus 33591 infected neutropenic mouse thigh infection model at 114 mg/kg, ip administered every 72 hrs by 2-log killing experiment; format: functional; conditions: route intraperitoneal
# [19] = system: Streptococcus pneumoniae; assay: AUC/MIC ratio of Streptococcus pneumoniae ATCC 10813 infected neutropenic mouse thigh infection model at 0.71 mg/kg, ip administered every 72 hrs by static effect experiment; format: functional; conditions: route intraperitoneal
# [20] = system: Staphylococcus aureus; assay: AUC/MIC ratio of Staphylococcus aureus ATCC 25923 infected neutropenic mouse thigh infection model at 160 mg/kg, ip administered every 72 hrs by static effect experiment; format: functional; conditions: route intraperitoneal
# [21] = system: Streptococcus pneumoniae; assay: AUC/MIC ratio of Streptococcus pneumoniae 1329 infected neutropenic mouse thigh infection model at 1.18 mg/kg, ip administered every 24 hrs by 1-log killing experiment; format: functional; conditions: route intraperitoneal
# [22] = system: Staphylococcus aureus; assay: AUC/MBC ratio of Staphylococcus aureus 307109 infected neutropenic mouse thigh infection model at 37 mg/kg, ip administered every 72 hrs by 2-log killing experiment; format: functional; conditions: route intraperitoneal
# [23] = Cmax in bacterial pathogen-infected neutropenic Swiss ICR mouse thigh infection model at 40 mg/kg, ip; format: ADME, organism-based; set-up: dose 40 mg/kg, route intraperitoneal; conditions: in vivo
# Summary of the method: (§1)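 Thigh-infected neutropenic mice received single intraperitoneal doses (2.5, 5, 10, 20, 40, 80 mg/kg; 0.2 ml/dose). Blood was drawn by retroorbital aspiration from groups of three mice at 0.5, 1, 2, 4, 6, 24, 48, 72 and 96 h. Plasma levels were measured by microbiologic assay with Bacillus subtilis (detection limit 0.10 mg/liter). Noncompartmental analysis was used: half-life by linear least-squares regression, AUC by trapezoidal rule.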
# [24] = system: Staphylococcus aureus; assay: Bactericidal activity against […] Staphylococcus aureus ATCC 29213 infected neutropenic Swiss ICR mouse thigh infection model assessed as drug level causing 1-log reduction of bacterial count at 15 mg/kg, ip dosed every 36 hrs; format: functional; conditions: route intraperitoneal
# [25] = system: Streptococcus pneumoniae; assay: Bactericidal activity against penicillin-susceptible Streptococcus pneumoniae ATCC 10813 infected neutropenic Swiss ICR mouse thigh infection model assessed as drug level causing 1-log reduction of bacterial count at 0.71 mg/kg, ip dosed every 72 hrs; format: functional; conditions: route intraperitoneal
# Summary of the method: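 Neutropenic mice (cyclophosphamide ip 150 mg/kg day −4, 100 mg/kg day −1, then every 48 h) received 0.1 ml log-phase inoculum per thigh under halothane. Intraperitoneal dalbavancin started 2 h later and was given for 6 days at q12h, q24h, q36h or q72h, two mice per regimen. Thigh CFU were counted at 144 h. Endpoint doses relative to start-of-therapy counts came from Hill-model nonlinear regression and are expressed per 24 h.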
# [26] = system: Staphylococcus aureus; assay: Antibacterial activity against methicillin-resistant Staphylococcus aureus in presence of 95% mouse serum ultrafiltrate; format: functional
# Summary of the method: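 MIC determined in broth, heat-treated (100°C, 30 min) 95% mouse serum, and 95% mouse serum ultrafiltrate, using arithmetic dilutions of 0.02 mg/liter per tube. Protein binding estimated as (MIC in 95% serum − MIC in ultrafiltrate)/MIC in 95% serum.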
# [27] = AUC in bacterial pathogen-infected neutropenic Swiss ICR mouse thigh infection model at 5 mg/kg, ip; format: ADME, organism-based; set-up: dose 5 mg/kg, route intraperitoneal; conditions: in vivo; summary of the method: as §1
# [28] = system: Mus musculus; assay: AUC in bacterial pathogen-infected neutropenic Swiss ICR mouse thigh infection model at 10 mg/kg, ip; format: ADME, organism-based; set-up: dose 10 mg/kg, route intraperitoneal; conditions: in vivo; summary of the method: as §1
# [29] = AUC in bacterial pathogen-infected neutropenic Swiss ICR mouse thigh infection model at 20 mg/kg, ip; format: ADME, organism-based; set-up: dose 20 mg/kg, route intraperitoneal; conditions: in vivo; summary of the method: as §1
# [30] = Cmax in bacterial pathogen-infected neutropenic Swiss ICR mouse thigh infection model at 20 mg/kg, ip; format: ADME, organism-based; set-up: dose 20 mg/kg, route intraperitoneal; conditions: in vivo; summary of the method: as §1
# [31] = system: Streptococcus pneumoniae; assay: Bactericidal activity against penicillin-susceptible Streptococcus pneumoniae ATCC 10813 infected neutropenic Swiss ICR mouse thigh infection model assessed as drug level causing 1-log reduction of bacterial count at 1.34 mg/kg, ip dosed every 24 hrs; format: functional; conditions: route intraperitoneal
# [32] = system: Staphylococcus aureus; assay: Bactericidal activity against […] Staphylococcus aureus ATCC 29213 infected neutropenic Swiss ICR mouse thigh infection model assessed as drug level causing 1-log reduction of bacterial count at 267 mg/kg, ip dosed every 24 hrs; format: functional; conditions: route intraperitoneal
smiles,measurement,setting,value
CN[C@H]1C(=O)N[C@@H]2Cc3ccc(cc3)Oc3cc4cc(c3O[C@@H]3O[C@H](C(=O)O)[C@@H](O)[C@H](O)[C@H]3NC(=O)CCCCCCCCC(C)C)Oc3ccc(cc3Cl)[C@@H](O)[C@@H]3NC(=O)[C@H](NC(=O)[C@@H]4NC(=O)[C@@H](NC2=O)c2cc(cc(O)c2Cl)Oc2cc1ccc2O)c1ccc(O)c(c1)-c1c(O[C@H]2O[C@H](CO)[C@@H](O)[C@H](O)[C@@H]2O)cc(O)cc1[C@@H](C(=O)NCCCN(C)C)NC3=O [DALBAVANCIN],RatioAUC/MIC,[1],16
same,RatioAUC/MIC,[2],29
same,RatioAUC/MIC,[3],18
same,RatioAUC/MIC,[4],7.5
same,RatioAUC/MIC,[5],216
same,Ratio,[6],242
same,RatioAUC/MIC,[7],6
same,Ratio,[8],59
same,Ratio,[9],60
same,RatioAUC/MIC,[10],12.1
same,RatioAUC/MIC,[11],325
same,Ratio,[12],76.6
same,RatioAUC/MIC,[13],519
same,RatioAUC/MIC,[14],361
same,Ratio,[15],125
same,Ratio,[16],173
same,RatioAUC/MIC,[17],254
same,Ratio,[18],94
same,RatioAUC/MIC,[19],1.4
same,RatioAUC/MIC,[20],274
same,RatioAUC/MIC,[21],23.5
same,Ratio,[22],14.6
same,Cmax,[23],385 µg/mL
same,Activity,[24],36
same,Activity,[25],0.77
same,MIC,[26],0.5 µg/mL
same,AUC,[27],285 µg·h/mL
same,AUC,[28],579 µg·h/mL
same,AUC,[29],2260 µg·h/mL
same,Cmax,[30],190 µg/mL
same,Activity,[31],1.54
same,ED 1-log kill,[32],267 mg/kg/day
